Experimental data published in ChEMBL document CHEMBL4043279 (Bioorg Med Chem Lett, 2017).
Active and inactive are the calls of the source. The rule behind the calls is not given here.

Columns and labels:
[1] = system: PBMC; assay: Antiproliferative activity against human PBMC treated for 24 hrs measured after 72 hrs by MTT assay; format: cell-based
[2] = system: PC-3; assay: Antiproliferative activity against human PC3 cells treated for 24 hrs measured after 72 hrs by MTT assay; format: functional, cell-based
[3] = system: HL-60; assay: Antiproliferative activity against human HL60 cells treated for 24 hrs measured after 72 hrs by MTT assay; format: functional, cell-based
[4] = system: HepG2; assay: Antiproliferative activity against human HepG2 cells treated for 24 hrs measured after 72 hrs by MTT assay; format: functional, cell-based
[5] = system: THP-1; assay: Antiproliferative activity against human THP1 cells treated for 24 hrs measured after 72 hrs by MTT assay; format: functional, cell-based
[6] = system: HL-60; assay: Induction of mitochondrial membrane potential loss in human HL60 cells assessed as cells with collapsed mitochondrial membrane potential at 1 uM after 48 hrs by JC-1 staining based flow cytometry (reference value: 7.81%); format: functional
[7] = system: HL-60; assay: Cell cycle arrest in human HL60 cells assessed as accumulation at G2-phase at 1 uM after 48 hrs by propidium iodide staining based flow cytometry (reference value: 11.61%); format: functional
[8] = system: HL-60; assay: Induction of apoptosis in human HL60 cells assessed as live cells at 1 uM after 48 hrs by Annexin V-FITC/propidium iodide staining based flow cytometry (reference value: 95.75%); format: functional
Method in brief: (§1)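 HL-60 cells were treated for 48 h with vehicle alone or with 0.25, 0.5 or 1.0 μM. Cells were then stained with FITC-Annexin V and PI and analysed by two-parameter flow cytometry. Quadrants were scored as viable (LL), early apoptotic (LR), late apoptotic/necrotic (UR) and necrotic (UL). Total apoptosis was taken as early plus late.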

[9] = system: HL-60; assay: Cell cycle arrest in human HL60 cells assessed as accumulation at G2-phase at 0.5 uM after 48 hrs by propidium iodide staining based flow cytometry (reference value: 11.61%); format: functional
[10] = system: HL-60; assay: Induction of mitochondrial membrane potential loss in human HL60 cells assessed as cells with collapsed mitochondrial membrane potential at 0.5 uM after 48 hrs by JC-1 staining based flow cytometry (reference value: 7.81%); format: functional
[11] = system: HL-60; assay: Cell cycle arrest in human HL60 cells assessed as accumulation at G1-phase at 1 uM after 48 hrs by propidium iodide staining based flow cytometry (reference value: 63.21%); format: functional
[12] = system: HL-60; assay: Induction of apoptosis in human HL60 cells assessed as chromatin condensation at 0.25 to 1 uM after 48 hrs […]; format: functional, cell-based
[13] = system: HL-60; assay: Induction of apoptosis in human HL60 cells assessed as necrotic cells at 0.5 uM after 48 hrs by Annexin V-FITC/propidium iodide staining based flow cytometry (reference value: 0.03%); format: functional; method in brief: as §1
[14] = system: HL-60; assay: Cell cycle arrest in human HL60 cells assessed as accumulation at G2-phase at 0.25 uM after 48 hrs by propidium iodide staining based flow cytometry (reference value: 11.61%); format: functional
[15] = system: HL-60; assay: Cell cycle arrest in human HL60 cells assessed as accumulation at S-phase at 0.5 uM after 48 hrs by propidium iodide staining based flow cytometry (reference value: 25.19%); format: functional
[16] = system: HL-60; assay: Induction of apoptosis in human HL60 cells assessed as early apoptotic cells at 0.5 uM after 48 hrs by Annexin V-FITC/propidium iodide staining based flow cytometry (reference value: 2.66%); format: functional; method in brief: as §1
[17] = system: HL-60; assay: Induction of apoptosis in human HL60 cells assessed as early apoptotic cells at 1 uM after 48 hrs by Annexin V-FITC/propidium iodide staining based flow cytometry (reference value: 2.66%); format: functional; method in brief: as §1
[18] = system: HL-60; assay: Induction of apoptosis in human HL60 cells assessed as live cells at 0.5 uM after 48 hrs by Annexin V-FITC/propidium iodide staining based flow cytometry (reference value: 95.75%); format: functional; method in brief: as §1
[19] = system: HL-60; assay: Induction of mitochondrial membrane potential loss in human HL60 cells assessed as cells with intact mitochondrial membrane at 1 uM after 48 hrs by JC-1 staining based flow cytometry (reference value: 92.17%); format: functional
[20] = system: HL-60; assay: Induction of apoptosis in human HL60 cells after 48 hrs by Annexin V-FITC/propidium iodide staining based flow cytometry; format: functional, cell-based; method in brief: as §1
[21] = system: HL-60; assay: Cell cycle arrest in human HL60 cells assessed as accumulation at S-phase at 0.25 uM after 48 hrs by propidium iodide staining based flow cytometry (reference value: 25.19%); format: functional
[22] = system: HL-60; assay: Induction of apoptosis in human HL60 cells assessed as late apoptotic cells at 0.5 uM after 48 hrs by Annexin V-FITC/propidium iodide staining based flow cytometry (reference value: 1.56%); format: functional; method in brief: as §1
[23] = system: HL-60; assay: Induction of apoptosis in human HL60 cells assessed as nuclear fragmentation at 0.25 to 1 uM after 48 hrs by […]; format: functional, cell-based
[24] = system: HL-60; assay: Cell cycle arrest in human HL60 cells assessed as accumulation at S-phase at 1 uM after 48 hrs by propidium iodide staining based flow cytometry (reference value: 25.19%); format: functional
[25] = system: HL-60; assay: Induction of mitochondrial membrane potential loss in human HL60 cells assessed as cells with intact mitochondrial membrane at 0.5 uM after 48 hrs by JC-1 staining based flow cytometry (reference value: 92.17%); format: functional
[26] = system: HL-60; assay: Induction of apoptosis in human HL60 cells assessed as live cells at 0.25 uM after 48 hrs by Annexin V-FITC/propidium iodide staining based flow cytometry (reference value: 95.75%); format: functional; method in brief: as §1
[27] = system: HL-60; assay: Induction of apoptosis in human HL60 cells assessed as early apoptotic cells at 0.25 uM after 48 hrs by Annexin V-FITC/propidium iodide staining based flow cytometry (reference value: 2.66%); format: functional; method in brief: as §1
[28] = system: HL-60; assay: Induction of mitochondrial membrane potential loss in human HL60 cells assessed as cells with collapsed mitochondrial membrane potential after 48 hrs by JC-1 staining based flow cytometry; format: functional, cell-based
[29] = system: HL-60; assay: Induction of mitochondrial membrane potential loss in human HL60 cells assessed as cells with intact mitochondrial membrane at 0.25 uM after 48 hrs by JC-1 staining based flow cytometry (reference value: 92.17%); format: functional
[30] = system: HL-60; assay: Induction of apoptosis in human HL60 cells assessed as late apoptotic cells at 0.25 uM after 48 hrs by Annexin V-FITC/propidium iodide staining based flow cytometry (reference value: 1.56%); format: functional; method in brief: as §1
[31] = system: HL-60; assay: Induction of apoptosis in human HL60 cells assessed as necrotic cells at 1 uM after 48 hrs by Annexin V-FITC/propidium iodide staining based flow cytometry (reference value: 0.03%); format: functional; method in brief: as §1
[32] = system: HL-60; assay: Cell cycle arrest in human HL60 cells assessed as accumulation at G1-phase at 0.25 uM after 48 hrs by propidium iodide staining based flow cytometry (reference value: 63.21%); format: functional
[33] = system: HL-60; assay: Induction of apoptosis in human HL60 cells assessed as necrotic cells at 0.25 uM after 48 hrs by Annexin V-FITC/propidium iodide staining based flow cytometry (reference value: 0.03%); format: functional; method in brief: as §1
[34] = system: HL-60; assay: Cell cycle arrest in human HL60 cells assessed as accumulation at G1-phase at 0.5 uM after 48 hrs by propidium iodide staining based flow cytometry (reference value: 63.21%); format: functional
[35] = system: HL-60; assay: Induction of mitochondrial membrane potential loss in human HL60 cells assessed as cells with collapsed mitochondrial membrane potential at 0.25 uM after 48 hrs by JC-1 staining based flow cytometry (reference value: 7.81%); format: functional
[36] = system: HL-60; assay: Induction of apoptosis in human HL60 cells assessed as late apoptotic cells at 1 uM after 48 hrs by Annexin V-FITC/propidium iodide staining based flow cytometry (reference value: 1.56%); format: functional; method in brief: as §1

## CN1c2ccccc2C(=O)N2CCc3c(n(CCCCCCOC(=O)CCCc4ccc(N(CCCl)CCCl)cc4)c4ccccc34)C21 (centres undefined)
[1]
  IC50: > 200 µM
[2]
  IC50: > 100 µM
[3]
  IC50: 17.5 µM
[4]
  IC50: > 100 µM
[5]
  IC50: 10.5 µM

## O=c1[nH]cc(F)c(=O)[nH]1 [FLUOROURACIL]
[2]
  IC50: 23.9 µM
[3]
  IC50: 3.69 µM
[5]
  IC50: 4.87 µM

## CN1c2ccccc2C(=O)N2CCc3c(n(CCCO)c4ccccc34)C21 (centres undefined)
[1]
  IC50: > 200 µM
[2]
  IC50: 27.3 µM
[3]
  IC50: 6.03 µM
[4]
  IC50: > 100 µM
[5]
  IC50: 8.89 µM

## CN1c2ccccc2C(=O)N2CCc3c([nH]c4ccccc34)C21 (centres undefined)
[1]
  IC50: 22.9 µM
[2]
  IC50: 14 µM
[3]
  IC50: 1.39 µM
[4]
  IC50: 9.32 µM
[5]
  IC50: 3.37 µM

## COC(=O)[C@H](Cc1ccc(N(CCCl)CCCl)cc1)NC(=O)CCC(=O)OCCCCCCn1c2c(c3ccccc31)CCN1C(=O)c3ccccc3N(C)C21 (some centres undefined)
[1]
  IC50: > 200 µM
[2]
  IC50: > 100 µM
[3]
  IC50: 2.84 µM
[4]
  IC50: > 100 µM
[5]
  IC50: 4.24 µM

## CN1c2ccccc2C(=O)N2CCc3c(n(CCCOCCCOC(=O)CCCc4ccc(N(CCCl)CCCl)cc4)c4ccccc34)C21 (centres undefined)
[1]
  IC50: > 200 µM
[2]
  IC50: 27.6 µM
[3]
  IC50: 1.29 µM
[4]
  IC50: > 100 µM
[5]
  IC50: 5.31 µM

## COC(=O)[C@H](Cc1ccc(N(CCCl)CCCl)cc1)NC(=O)CCC(=O)OCCCOCCCn1c2c(c3ccccc31)CCN1C(=O)c3ccccc3N(C)C21 (some centres undefined)
[6]
  Activity: 62.78%
[1]
  IC50: > 200 µM
[7]
  Activity: 25.99%
[8]
  Activity: 34.97%
[9]
  Activity: 15.19%
[10]
  Activity: 28.51%
[11]
  Activity: 45.83%
[12]
  Activity: Active
[13]
  Activity: 0.72%
[2]
  IC50: > 100 µM
[14]
  Activity: 13.19%
[15]
  Activity: 26.28%
[3]
  IC50: 0.5 µM
[16]
  Activity: 40.31%
[17]
  Activity: 57.54%
[18]
  Activity: 53.71%
[19]
  Activity: 37.22%
[20]
  Activity: Dose-dependent effect
[21]
  Activity: 24.42%
[22]
  Activity: 5.27%
[4]
  IC50: 17 µM
[23]
  Activity: Active
[24]
  Activity: 28.18%
[25]
  Activity: 71.49%
[5]
  IC50: 4.05 µM
[26]
  Activity: 83.31%
[27]
  Activity: 10.41%
[28]
  Activity: Dose-dependent effect
[29]
  Activity: 85.67%
[30]
  Activity: 5.69%
[31]
  Activity: 0.79%
[32]
  Activity: 62.39%
[33]
  Activity: 0.58%
[34]
  Activity: 58.52%
[35]
  Activity: 14.13%
[36]
  Activity: 6.7%

## CN1c2ccccc2C(=O)N2CCc3c(n(CCCCCCO)c4ccccc34)C21 (centres undefined)
[1]
  IC50: > 200 µM
[2]
  IC50: 21.5 µM
[3]
  IC50: 8.53 µM
[4]
  IC50: > 100 µM
[5]
  IC50: 6.97 µM

## COC(=O)[C@H](Cc1ccc(N(CCCl)CCCl)cc1)NC(=O)CCC(=O)OCCn1c2c(c3ccccc31)CCN1C(=O)c3ccccc3N(C)C21 (some centres undefined)
[1]
  IC50: > 200 µM
[2]
  IC50: > 100 µM
[3]
  IC50: 3.11 µM
[4]
  IC50: > 100 µM
[5]
  IC50: 9.37 µM

## CN1c2ccccc2C(=O)N2CCc3c(n(CCOC(=O)c4ccc(N(CCCl)CCCl)cc4)c4ccccc34)C21 (centres undefined)
[1]
  IC50: > 200 µM
[2]
  IC50: > 100 µM
[3]
  IC50: 27.2 µM
[4]
  IC50: > 100 µM
[5]
  IC50: 33.6 µM
